ChEMBL document CHEMBL1133611, “Molecular design, synthesis, and hypoglycemic activity of a series of thiazolidine-2,4-diones” (J Med Chem, 2000)
Values belong to the compound of their own block, whether it stands above or below them.

How the values were obtained:
[1] = The hypoglycemic activity in diabetic KK mice, activity expressed as % decrease in blood glucose (21h); format: functional, Mus musculus
Method in brief: (§1)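 Nonfasting diabetic KK mice, n = 3, received 1 mg/kg immediately after the first blood sampling and again 18 h later. Tail-vein plasma was taken 18 and 21 h after the first dose, and glucose was measured. Activity (%) = (control PG − treated PG)/control PG × 100; mean ± SEM.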

[2] = The hypoglycemic activity in diabetic KK mice, activity expressed as % decrease in blood glucose (18 h); format: functional, Mus musculus; method in brief: as §1
3T3-L1 = test: Stimulation of adipogenesis in 3T3-L1 cells is expressed as concentration equivalent to the [ 1-14C] uptake counts after treatment with 0.2 ug/mL troglitazone; format: functional, Mus musculus
Method in brief: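 Mouse 3T3-L1 preadipocytes were grown to confluence on collagen-coated wells, then given differentiation medium (5% FBS, 100 ng/mL insulin, 0.1 mM IBMX, dexamethasone) plus compound (DMSO 0.1% v/v final) for 4 days. This was followed by maintenance medium (5% FBS, insulin) for 2 days. Cells were then pulsed 1 h with 7.4 kBq/mL [1-14C]acetic acid, washed, and counted by scintillation.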

[3] = Area under the curve for fumarate salt was evaluated in F344 Rats.; format: ADME, organism-based; details: F344, rat, in vivo
Method in brief: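 Single oral dose of 25 mg/kg to F344 rats; AUC (µg·h/mL) reported as mean ± SEM, n = 3.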

Rattus norvegicus [4] = test: Relative wt in two week oral toxicity test in male F344/DuCrj rats after 50 mg/kg dose; format: functional
Method in brief: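 Seven-week-old male F344/DuCrj rats, n = 5/group; compound suspended in 0.5% carboxymethylcellulose sodium in water, given by gavage at 50 mg/kg for 2 weeks; controls got vehicle alone. At termination, ether anaesthesia and exsanguination via abdominal aorta; heart and major organs excised and weighed. Relative weight = organ weight/100 g final body weight; mean ± SE, Student's t-test vs control.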

Rattus norvegicus [5] = test: Heart wt absolute in two week oral toxicity test in male F344/DuCrj rats after 50 mg/kg dose; format: functional
Method in brief: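 Seven-week-old male rats, n = 5/group, dosed by gavage at 50 mg/kg for 2 weeks as a suspension in 0.5% carboxymethylcellulose sodium in water; controls received vehicle alone. At termination rats were ether-anaesthetized and exsanguinated via the abdominal aorta, and the heart was excised and weighed. Relative weight = absolute weight/100 g final body weight. Mean ± SE; Student's t-test against control.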

Structure (SMILES): O=C1NC(=O)C(Cc2ccc(OCc3nc4cccnc4n3-c3ccccc3)cc2)S1 (centres undefined)
Decrease [1]: -3.4%
Decrease [2]: 3.9%
EC (3T3-L1): 2.56 µM

Structure (SMILES): Cn1c(COc2ccc(CC3SC(=O)NC3=O)cc2)nc2cc(C(F)(F)F)cnc21 (centres undefined)
Decrease [1]: -26.4%
Decrease [2]: -0.7%
EC (3T3-L1): 0.073 µM

AUC [3]: 11900 ng·h/mL
Structure (SMILES): COc1ccc2nc(COc3ccc(CC4SC(=O)NC4=O)cc3)n(C)c2n1 (centres undefined)
Decrease [1]: 2.9%
Decrease [2]: 3.6%
EC (3T3-L1): 0.08 µM

Structure (SMILES): O=C1NC(=O)C(Cc2ccc(OCc3nc4cccnc4n3Cc3ccc(-c4ccccc4)cc3)cc2)S1 (centres undefined)
Decrease [1]: 11.4%
Decrease [2]: 3.8%
EC (3T3-L1): 0.92 µM

Structure (SMILES): CCn1c(COc2ccc(CC3SC(=O)NC3=O)cc2)nc2cccnc21 (centres undefined)
Decrease [1]: 2.4%
Decrease [2]: -19.5%
EC (3T3-L1): 1.07 µM

Structure (SMILES): Cn1c(COc2ccc(CC3SC(=O)NC3=O)cc2)nc2ccc(OCc3ccccc3)nc21 (centres undefined)
Decrease [1]: 18.8%
Decrease [2]: 20.3%
EC (3T3-L1): 0.067 µM

Structure (SMILES): Cc1ccnc2c1nc(COc1ccc(CC3SC(=O)NC3=O)cc1)n2C (centres undefined)
Decrease [1]: -6.9%
Decrease [2]: -18.2%
EC (3T3-L1): 0.37 µM

Structure (SMILES): Cn1c(COc2ccc(CC3SC(=O)NC3=O)cc2)nc2cccnc21 (centres undefined)
Decrease [1]: 27.6%
Control (Rattus norvegicus [4]): 116%
Relative (Rattus norvegicus [4]): 0.36 g %
EC (3T3-L1): 0.13 µM
Absolute heart weight, % of control (Rattus norvegicus [5]): 128%
Heart weight absolute (Rattus norvegicus [5]): 0.78 g

Structure (SMILES): O=C1NC(=O)C(Cc2ccc(OCc3nc4cccnc4n3Cc3ccc(Cl)cc3)cc2)S1 (centres undefined)
Decrease [1]: -8.5%
EC (3T3-L1): 0.71 µM

AUC [3]: 141000 ng·h/mL
Structure (SMILES): COc1ccc2nc(COc3ccc(CC4SC(=O)NC4=O)cc3)n(C)c2n1.Cl (centres undefined)
Decrease [1]: 1%
Control (Rattus norvegicus [4]): 106%
Relative (Rattus norvegicus [4]): 0.33 g %
Decrease [2]: 14.8%
EC (3T3-L1): 0.11 µM
Absolute heart weight, % of control (Rattus norvegicus [5]): 111%
Heart weight absolute (Rattus norvegicus [5]): 0.68 g

Structure (SMILES): CN(CCOc1ccc(CC2SC(=O)NC2=O)cc1)c1ccccn1 (centres undefined) [ROSIGLITAZONE]
Decrease [1]: 14.6%
Control (Rattus norvegicus [4]): 113%
Relative (Rattus norvegicus [4]): 0.36 g %
Decrease [2]: 21.7%
EC (3T3-L1): 0.09 µM
Absolute heart weight, % of control (Rattus norvegicus [5]): 119%
Heart weight absolute (Rattus norvegicus [5]): 0.76 g

Structure (SMILES): Cn1c(COc2ccc(CC3SC(=O)NC3=O)cc2)nc2ccc(Cl)nc21 (centres undefined)
Decrease [1]: 47.6%
Control (Rattus norvegicus [4]): 116%
Relative (Rattus norvegicus [4]): 0.37 g %
EC (3T3-L1): 0.0009 µM
Absolute heart weight, % of control (Rattus norvegicus [5]): 123%
Heart weight absolute (Rattus norvegicus [5]): 0.74 g

Structure (SMILES): Cn1c(Oc2ccc(CC3SC(=O)NC3=O)cc2)nc2cccnc21 (centres undefined)
Decrease [1]: 3.6%
Decrease [2]: -7%
EC (3T3-L1): 1.35 µM

Structure (SMILES): Cn1c(COc2ccc(CC3SC(=O)NC3=O)cc2)nc2cc(Br)cnc21 (centres undefined)
Decrease [1]: 6.2%
EC (3T3-L1): 0.34 µM

Structure (SMILES): O=C1NC(=O)C(Cc2ccc(OCc3nc4ccc[nH]c-4n3)cc2)S1 (centres undefined)
Decrease [1]: 7.4%
Decrease [2]: 13.9%
EC (3T3-L1): 8.18 µM

Structure (SMILES): Cn1c(COc2ccc(CC3SC(=O)NC3=O)cc2)nc2ccc(-c3ccccc3)nc21 (centres undefined)
Decrease [1]: 38.1%
Decrease [2]: 15.5%
EC (3T3-L1): 0.36 µM

AUC [3]: 36400 ng·h/mL
Structure (SMILES): COc1ccc2nc(COc3ccc(CC4SC(=O)NC4=O)cc3)n(C)c2n1.O=C(O)/C=C/C(=O)O (centres undefined)

Structure (SMILES): O=C1NC(=O)C(Cc2ccc(OCc3cn4ccccc4n3)cc2)S1 (centres undefined)
Decrease [1]: 12.7%
Decrease [2]: 5.9%
EC (3T3-L1): 5.09 µM

Structure (SMILES): Cn1c(COc2ccc(CC3SC(=O)NC3=O)cc2)nc2ccc(O)nc21 (centres undefined)
Decrease [1]: -3.2%
Decrease [2]: -30.6%
EC (3T3-L1): 1.98 µM

Structure (SMILES): Cn1c(CCOc2ccc(CC3SC(=O)NC3=O)cc2)nc2cccnc21 (centres undefined)
Decrease [1]: 13%
Decrease [2]: -5.6%
EC (3T3-L1): 0.65 µM

Structure (SMILES): Cn1c(COc2ccc(CC3SC(=O)NC3=O)cc2)nc2ccc(Sc3ccccc3)nc21 (centres undefined)
Decrease [1]: 14.7%
Decrease [2]: -21.2%
EC (3T3-L1): 0.067 µM

Structure (SMILES): Cn1c(COc2ccc(CC3SC(=O)NC3=O)cc2)nc2cc(Cl)cnc21 (centres undefined)
Decrease [1]: 49.7%
EC (3T3-L1): 0.16 µM

Structure (SMILES): CCOc1ccc2nc(COc3ccc(CC4SC(=O)NC4=O)cc3)n(C)c2n1 (centres undefined)
Decrease [1]: 23.6%
Decrease [2]: 29.7%
EC (3T3-L1): 0.078 µM

Structure (SMILES): CC(C)Oc1ccc2nc(COc3ccc(CC4SC(=O)NC4=O)cc3)n(C)c2n1 (centres undefined)
Decrease [1]: -0.2%
Decrease [2]: 14.6%
EC (3T3-L1): 0.075 µM

Structure (SMILES): Cc1cc(C)c2nc(COc3ccc(CC4SC(=O)NC4=O)cc3)n(C)c2n1 (centres undefined)
Decrease [1]: 9.5%
Decrease [2]: 9.5%
EC (3T3-L1): 0.22 µM

Structure (SMILES): Cn1c(CCCOc2ccc(CC3SC(=O)NC3=O)cc2)nc2cccnc21 (centres undefined)
Decrease [1]: -9.3%
Decrease [2]: -3%
EC (3T3-L1): 0.081 µM
